Consider eight molecules from ChEMBL document CHEMBL1811802, “Synthesis and significant cytostatic activity of 7-hetaryl-7-deazaadenosines” (J Med Chem, 2011).

One may read the pIC50 as −log10 of the IC50, conventionally taken in molar units. A higher pIC50 goes with a low IC50. By GI50 is commonly meant the concentration giving 50% growth inhibition. A higher GI50 goes with less potent growth inhibition.

For assay [1], the system named is HL-60. Description: Cytotoxicity against human HL60 cells after 3 days by XTT assay. It counts as functional, cell-based. The conditions noted are these: HL-60, 72 h. The method in brief: (§1)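 Suspension-grown cell lines, 3-day compound incubation; viability read by XTT metabolic assay; IC50 averaged from four independent experiments.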
For assay [2], the system named is HCT-116. Nature of the assay: Cytostatic activity against human HCT116 cells after 5 days by SRB assay. The format is functional. The settings on record: HCT-116, 120 h. In a few lines: (§2)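 Cells seeded per line density, overnight at 37 °C; day-zero plate TCA-fixed. 5-fold serial dilutions added, 5-day incubation; TCA fixation, 0.057% SRB in 1% acetic acid 30 min, dye dissolved in 10 mM Tris pH 10.5, A500. Growth relative to day-zero and untreated; GIC50 from sigmoidal dose–response fit; mean of two independent experiments.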
On the technique in general: The SRB assay estimates cell density from bound dye.

For assay [3], the system named is A549. Description: Cytostatic activity against human A549 cells after 5 days by SRB assay. The conditions noted are these: A549, 120 h. The format is functional. The method in brief: as §2
In assay [4] the test system is PC-3. Description: Cytostatic activity against human PC3 cells after 5 days by SRB assay. The settings on record: PC-3, 120 h. It counts as functional. The method in brief:
as §2

Assay [5] in a line: Cytostatic activity against human Hs578 cells after 5 days by SRB assay. The format is functional. The conditions noted are these: Hs578, 120 h. In a few lines:
as §2

The subject of assay [6] is MT4. Description: Cytostatic activity against human MT4 cells after 5 days by SRB assay. The format is functional. The settings on record: MT4, 120 h.
Assay [7] concerns HCT-15. Description: Cytostatic activity against human HCT15 cells after 5 days by SRB assay. It counts as functional. The conditions noted are these: HCT-15, 120 h. In a few lines: as §2
The test system of assay [8] is CCRF-CEM. Nature of the assay: Cytotoxicity against human CCRF-CEM cells after 3 days by XTT assay. The format is functional, cell-based. The conditions noted are these: 72 h. In a few lines:
as §1
On the technique in general: Formazan colour is commonly taken as a measure of viable cells.

Assay [9] concerns NCI-H23. Description: Cytostatic activity against human NCI-H23 cells after 5 days by SRB assay. The format is functional. The settings on record: NCI-H23, 120 h. The method in brief: as §2
Assay [10] addresses Adenosine kinase (Homo sapiens, UniProt P55263). Description: Inhibition of human ADK using [3H]-adenosine by scintillation counting.
Assay [11] has as its system DU-145. Description: Cytostatic activity against human DU145 cells after 5 days by SRB assay. The format is functional. The conditions noted are these: DU-145, 120 h. The method in brief:
as §2

A short description of assay [12]: Cytotoxicity against human HeLaS3 cells after 3 days by XTT assay. It counts as functional, cell-based. The settings on record: HeLa S3, 72 h. In a few lines:
as §1

For assay [13], the system named is BT-549. Nature of the assay: Cytostatic activity against human BT549 cells after 5 days by SRB assay. The settings on record: BT-549, 120 h. It counts as functional. The method in brief: as §2

Each structure is given as a SMILES string. pIC50: −log10 of the molar value. A value given as a limit tells only on which side of the number the result lay.

Adenosine kinase, sequence (P55263 whole entry): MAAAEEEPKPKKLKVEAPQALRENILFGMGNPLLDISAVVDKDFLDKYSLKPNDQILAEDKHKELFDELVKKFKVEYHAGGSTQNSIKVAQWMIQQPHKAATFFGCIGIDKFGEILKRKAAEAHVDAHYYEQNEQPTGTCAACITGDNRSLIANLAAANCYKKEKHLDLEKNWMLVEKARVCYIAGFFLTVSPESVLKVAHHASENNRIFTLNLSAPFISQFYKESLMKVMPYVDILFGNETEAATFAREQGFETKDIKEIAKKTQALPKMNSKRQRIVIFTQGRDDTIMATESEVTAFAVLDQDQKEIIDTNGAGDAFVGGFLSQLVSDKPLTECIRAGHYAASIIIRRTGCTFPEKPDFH

For `COc1ccc(-c2cn([C@@H]3O[C@H](CO)[C@@H](O)[C@H]3O)c3ncnc(N)c23)cc1`, the pIC50 in assay [1] is less than 5.00; in assay [8], less than 5.00; in [10] it was less than 5.70; in assay [12] it was less than 5.00. In addition, the GI50 in [2] was 633 nM; in assay [3], 701 nM; in assay [4] it was 1110 nM; in assay [5] it was 811 nM; in [6], 4300 nM; in [7] it was 544 nM. The GI50 in assay [9] is 856 nM; in assay [11], 152 nM.

For the molecule `Nc1ncnc2c1c(-c1cccc3ccccc13)cn2[C@@H]1O[C@H](CO)[C@@H](O)[C@H]1O`, the negative-log IC50 (pIC50) in assay [1], in assay [8], in assay [10] and in assay [12] was less than 5.00 each time. Besides, the GI50 in assay [2], in [5], in assay [9] and in [11] was greater than 10000 nM throughout.

Turning to `Nc1ncnc2c1c(-c1nccs1)cn2[C@@H]1O[C@H](CO)[C@@H](O)[C@H]1O`, the pIC50 in assay [1] was 5.79; in assay [8], 7.70; in [12], 7.40. The GI50 in assay [2] came out at 93 nM; in [4], 42 nM; in [5], 15 nM; in assay [6], 42 nM; in assay [9], 5 nM.

As for `CSc1ccc(-c2cn([C@@H]3O[C@H](CO)[C@@H](O)[C@H]3O)c3ncnc(N)c23)cc1`, the pIC50 in [1], in assay [8], in [10] and in assay [12] was less than 5.00 each time. Moreover, the 50% growth inhibitory concentration (GI50) came out at 1290 nM in assay [2]; 1970 nM in assay [5]; 4400 nM in assay [6]; 390 nM in [9]; 1870 nM in [11].

Regarding `Nc1ncnc2c1c(-c1ccc[nH]1)cn2[C@@H]1O[C@H](CO)[C@@H](O)[C@H]1O`, the negative-log IC50 (pIC50) was 5.69 in assay [1], 6.80 in [8] and 5.98 in assay [12]. Also, the concentration for 50% growth inhibition (GI50) was 65.2 nM in [2]; 160 nM in assay [3]; 129 nM in [13]; 87.8 nM in assay [4]; 113 nM in assay [5]; 333 nM in assay [9].

For the molecule `C#Cc1cn([C@@H]2O[C@H](CO)[C@@H](O)[C@H]2O)c2ncnc(N)c12`, the negative logarithm of the IC50 (pIC50) in [1] was 7.05; in [8], 8.00; in assay [10], 6.70; in assay [12], 7.70. For the same molecule, the concentration for 50% growth inhibition (GI50) worked out at 2 nM in assay [2]; 11 nM in [4]; 1 nM in [5]; 1 nM in assay [6]; 1 nM in [9].

For `Nc1ncnc2c1c(-c1ccco1)cn2[C@@H]1O[C@H](CO)[C@@H](O)[C@H]1O`, the negative logarithm of the IC50 (pIC50) in assay [1] is 4.93; in [8] it was 7.00; in assay [10], less than 5.70; in assay [12], 7.30. In addition, the 50% growth inhibitory concentration (GI50) in assay [2] is 48 nM; in assay [3], 35 nM; in [4] it was 4 nM; in assay [5], 17 nM; in assay [6], 86 nM; in assay [7], 3 nM. In addition, the GI50 in [9] was 294 nM; in assay [11] it was 19 nM.

Take `Nc1ncnc2c1c(-c1ncc[nH]1)cn2[C@@H]1O[C@H](CO)[C@@H](O)[C@H]1O`: the pIC50 in assay [1] is 7.00; in [8], 7.15; in [10], less than 5.30; in [12] it was 6.36. The GI50 in assay [2] came out at 2 nM; in [4] it was 1 nM; in assay [5], 1 nM; in assay [6] it was 49 nM; in [9] it was 6 nM.
